The list is not random: actives were taken first. Their share in the collection is about 3.7%.
KCNK9 block – blocks the human KCNK9 two-pore domain potassium channel; HEK293 KCNK9, FluxOR thallium flux fluorescence; hits give low values; B-score at 10 µM; actives 1.2% (n = 310,000);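 active = ratio B-score over 3 SD below the library mean, with starting fluorescence within 5 SD of its mean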;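 note: negative B-score means less thallium flux so channel inhibition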
hERG rescue – hERG (human) protection from proarrhythmic block; Q12809; CHO-hERG, FluxOR thallium flux, dofetilide IC70 present; activation (rescue from dofetilide block), less the hit threshold, % at 10 µM; actives 0.51% (n = 310,000); AID 1511;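 active = activation above the mean of controls blocked by dofetilide plus 5 SD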;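 note: thallium influx through hERG after potassium depolarization seen as dye fluorescence rise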
Kir21 block – Kir2.1 (mouse) channel inhibition | P35561 | HEK293-Kir2.1, FluxOR thallium flux fluorescence; hits give low values | B-score at 10 µM | actives 0.85% (n = 310,000) | AID 1672;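 active = fluorescence ratio B-score at or below minus 3 SD of library scores, with starting-brightness B-score within 2 SD, cut at about -4.2 in these data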;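 note: channel flux triggered by added potassium and thallium sulfate stimulus; B-score of peak minus minimum fluorescence over baseline after thallium stimulus; more negative B-score means stronger Kir2.1 block with less thallium influx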
KCNQ1 block – human KCNQ1 channel inhibition; P51787; CHO-K1 KCNQ1, FluxOR thallium flux fluorescence; hits give high values; B-score at 10 µM; actives 1.3% (n = 310,000); AID 2642;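 active = compounds whose thallium flux B-score, printed positive for inhibition, exceeds three library SD while starting fluorescence stays within three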;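 note: channel opened by potassium depolarization with thallium stimulus after 20 min compound exposure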
KCNQ1 act – human KCNQ1 channel potentiation or activation. AID 2648. CHO-K1 KCNQ1, thallium flux FluxOR fluorescence; hits give high values. actives 0.35% (n = 310,000). B-score at 10 µM;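 active = fluorescence ratio B-score, a plate-corrected score, at least three library SD, with initial intensity B-score within 5 SD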
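Medium – assay buffer, equal DMSO in all wells · Material – CHO-K1 cell line with stable KCNQ1 potassium channel expression · Signal – kinetic FluxOR thallium fluorescence, 10-s 1-Hz baseline, 110-s post-stimulus read · Compound – single concentration per compound, DMSO matched to controls · Schedule – 37 °C overnight plating, 90-min dark dye load, 20-min compound pretreatment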
KCNK3 inh – human KCNK3 channel inhibition, primary screen. CHO-KCNK3 thallium flux, FluxOR fluorescence; hits give low values. O14649. actives 0.84% (n = 340,000). AID 602410. B-score at 10 µM;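 active = B-score under library mean minus 4 SD, starting fluorescence ratio at most library mean plus 5 SD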;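 note: more negative B-score means stronger inhibition of thallium flux through KCNK3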
Target sequence (O14649 whole entry, looked up): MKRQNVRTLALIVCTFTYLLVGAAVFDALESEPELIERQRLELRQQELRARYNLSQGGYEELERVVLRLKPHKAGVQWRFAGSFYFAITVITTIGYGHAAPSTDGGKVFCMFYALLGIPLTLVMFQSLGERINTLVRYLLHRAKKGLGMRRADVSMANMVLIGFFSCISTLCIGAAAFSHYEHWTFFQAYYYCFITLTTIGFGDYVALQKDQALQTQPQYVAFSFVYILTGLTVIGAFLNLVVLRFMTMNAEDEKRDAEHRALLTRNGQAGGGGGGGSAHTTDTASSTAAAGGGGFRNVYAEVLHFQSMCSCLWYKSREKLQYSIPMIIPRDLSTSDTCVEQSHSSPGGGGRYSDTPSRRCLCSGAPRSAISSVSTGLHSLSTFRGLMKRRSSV
KCNK9 inh conf – human KCNK9 inhibitor confirmation; shares compounds with KCNK9 block; HEK293 KCNK9 cells, FluxOR thallium flux fluorescence; inhibition, % at 10 µM; actives 43% (n = 4,900);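 active = thallium signal inhibited by more than 5 SD of the compound-free buffer control wells, on both duplicate plates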
Kir21 sel – selectivity of KCNK9 modulators against mouse Kir2.1; AID 492993; shares compounds with KCNK9 block; actives 4% (n = 4,900); inhibition, % at 10 µM; Kir2.1 cells, FluxOR thallium flux fluorescence;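 active = thallium signal drop more than 5 SD beyond the mean of the no-compound control wells, seen in both duplicate plates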;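 note: signal is fluorescence rise after thallium addition divided by baseline fluorescence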
KCNK9 uninduced – second check of KCNK9 modulator effects in non-induced HEK293 cells; actives 40% (n = 4,900); inhibition, % at 10 µM; shares compounds with KCNK9 block; FluxOR thallium flux; AID 492997;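 active = thallium signal drop beyond 5 SD of the untreated control mean, on both duplicate plates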
Large screens that a line does not name were inactive (follow-up assays come after a bar, where shown).

COc1ccc(N(C)C(=O)c2ccc3c(Cl)c4c(nc3c2)CCCC4)c(OC)c1	none
O=C(Nc1cccc(-c2cccc(F)c2)c1)C1CCN(CC2CCOC2)CC1 (stereo not drawn)	none
O=C(O)c1cc(S(=O)(=O)NCCCN2CCCC2=O)ccc1Cl	none (no result: KCNK9 block, hERG rescue, Kir21 block, KCNQ1 block, KCNQ1 act)
O=C(CSc1nnc(C2CC2)n1C1CC1)Nc1cccc(Br)c1	none (no result: KCNK9 block, hERG rescue, Kir21 block, KCNQ1 block, KCNQ1 act)
CCCCCCCCCn1c2c(c(=N)c3c1CCC3)CCC2	KCNK9 block -16, Kir21 block -15, KCNQ1 block 10, KCNK3 inh -19 | KCNK9 inh conf 62% | Kir21 sel 87% | KCNK9 uninduced 42%
O=C1C2=C(Nc3ccccc3SC2c2ccco2)c2ccccc21 (stereo not drawn)	KCNK9 block -18.5, KCNQ1 block 13 | KCNK9 inh conf 65.0% | Kir21 sel inactive | KCNK9 uninduced 30.5%
Cc1ccc(NC(=O)CN(C)C(=O)c2cccc(S(=O)(=O)NCc3cccs3)c2)cc1	none (no result: KCNK9 block, hERG rescue, Kir21 block, KCNQ1 block, KCNQ1 act)
Cc1ccc(N)cc1O	none (no result: KCNK9 block, hERG rescue, Kir21 block, KCNQ1 block, KCNQ1 act)
O=C1c2ccccc2C2=Nc3ccccc3SC(c3ccc(Cl)cc3)C12 (stereo not drawn)	KCNK9 block -13 | KCNK9 inh conf 46% | Kir21 sel inactive | KCNK9 uninduced 34%
Cc1cccc(NC(=O)CN(C)C(=O)C2CCCC2)c1C	none (no result: KCNK9 block, hERG rescue, Kir21 block, KCNQ1 block, KCNQ1 act)
Cc1ccc(Oc2ccccc2NC(=O)CSCC(=O)Nc2cc(C)on2)cc1	none
O=C(/C=C/c1ccccc1)c1cc(Br)ccc(=O)c1O	hERG rescue 11.6, KCNQ1 act 22 | KCNK9 inh conf inactive | Kir21 sel inactive | KCNK9 uninduced inactive
Cc1ccc(NC(=O)CSc2ccccc2NC(=O)c2ccccc2Cl)cc1Cl	KCNK9 block -9.7 | KCNK9 inh conf 56% | Kir21 sel inactive | KCNK9 uninduced inactive
Cc1ccc(Cn2cccc2C2=NC(C)CO2)cc1 (stereo not drawn)	none
Cc1nn(-c2ccccc2)c(N)c1-c1ccccc1	none
CCC(Sc1ccccn1)C(=O)Nc1cccc([N+](=O)[O-])c1 (stereo not drawn)	KCNK9 block -8.6 | KCNK9 inh conf 30% | Kir21 sel inactive | KCNK9 uninduced 26%
O=c1/c(=C\c2cccc(O)c2)sc2nc(-c3ccccc3)c(-c3ccccc3)n12	KCNK9 block -10 | KCNK9 inh conf 43% | Kir21 sel inactive | KCNK9 uninduced 28%
COc1cccc(C(=O)OCCN2CCCCC2)c1	none | KCNK9 inh conf inactive | Kir21 sel inactive | KCNK9 uninduced inactive
CC(C)CC(OC(=O)CC1Sc2ccccc2NC1=O)C(=O)NC1CCCC1 (stereo not drawn)	KCNK9 block -8.9 | KCNK9 inh conf inactive | Kir21 sel inactive | KCNK9 uninduced inactive
O=C(O)CCSc1nc2ccccc2s1	none
O=C(CN1C(=O)NC2(CCCC2)C1=O)OCc1cccc(Br)c1	none (no result: KCNK9 block, hERG rescue, Kir21 block, KCNQ1 block, KCNQ1 act)
CCCc1ccc(Oc2cn[nH]c2-c2ccc(O)c(C)c2O)cc1	KCNK9 block -9.89 | KCNK9 inh conf 55.5% | Kir21 sel inactive | KCNK9 uninduced 44.0%
Cc1ccc(/C=C2\S/C(=N/S(=O)(=O)c3cccs3)NC2=O)cc1	none | KCNK9 inh conf inactive | Kir21 sel inactive | KCNK9 uninduced inactive
O=C(CC1C(=O)Nc2ccccc2N1CC(=O)N1CCCC1)Nc1ccc(Br)cc1 (stereo not drawn)	none (no result: KCNK9 block, hERG rescue, Kir21 block, KCNQ1 block, KCNQ1 act)
CC(C)c1ccc(N(C(=O)c2ccc3c(c2)OCO3)C2C=CS(=O)(=O)C2)cc1 (stereo not drawn)	none
C/C(=N\NC(=S)NCc1ccccc1)c1ccc(C(C)(C)C)cc1	none | KCNK9 inh conf inactive | Kir21 sel inactive | KCNK9 uninduced inactive
CCC(C)NC(=O)CN1C(=O)NC2(CCc3ccccc3C2)C1=O (stereo not drawn)	none

Screening results deposited in PubChem by Johns Hopkins Ion Channel Center.
